Test results as given in ChEMBL document CHEMBL1137743, “Synthesis, antimicrobial evaluation and QSAR study of some 3-hydroxypyridine-4-one and 3-hydroxypyran-4-one derivatives” (2009).
In brackets after ≈: the same amount, converted by molar mass.

How the values were obtained:
[1] = test system: Bacillus subtilis; test: Antibacterial activity against Bacillus subtilis PTCC 1023 after 24 hrs by microplate alamar blue assay; assay type: functional; conditions: PTCC 1023, 24 h
Summary of the method: (§1)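 Bacteria from Persian type culture collection grown in Mueller–Hinton broth. Inoculum suspensions adjusted to 0.5 McFarland, final inoculum 1.5 ×10⁴. Compounds dissolved in DMSO, serially diluted twofold across the 8–512 range in 96-well plates, Alamar Blue added, sealed plates incubated 24 h at 37 °C. MIC is the lowest concentration preventing the blue-to-pink colour change. Ciprofloxacin was the reference drug.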

[2] = test system: Salmonella enterica subsp. enterica; test: Antibacterial activity against Salmonella enteritidis PTCC 1091 after 24 hrs by microplate alamar blue assay; assay type: functional, Salmonella enterica subsp. enterica serovar Enteritidis; conditions: PTCC 1091, 24 h; summary of the method: as §1
[3] = test system: Listeria monocytogenes; test: Antibacterial activity against Listeria monocytogenes PTCC 1165 after 24 hrs by microplate alamar blue assay; assay type: functional; conditions: PTCC 1165, 24 h; summary of the method: as §1
[4] = test system: Aspergillus niger; test: Antifungal activity against Aspergillus niger 5021 after 48 hrs by microplate alamar blue assay; assay type: functional; conditions: Aspergillus niger, 5021, 48 h
Summary of the method: (§2)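 Fungi from Persian type culture collection, tested in RPMI 1640 buffered with MOPS at pH 7.0. Final inoculum 1.5 ×10⁵. Compounds in DMSO, twofold serial dilutions over 8–512 in 96-well plates with Alamar Blue, incubated 48 h at 25 °C. MIC is the lowest concentration blocking the blue-to-pink shift. Ketoconazole was the reference agent.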

[5] = test system: Aspergillus flavus; test: Antifungal activity against Aspergillus flavus PTCC 5003 after 48 hrs by microplate alamar blue assay; assay type: functional; conditions: PTCC 5003, 48 h; summary of the method: as §2
[6] = test system: Pseudomonas aeruginosa; test: Antibacterial activity against Pseudomonas aeruginosa PTCC 1074 after 24 hrs by microplate alamar blue assay; assay type: functional; conditions: for MIC: Pseudomonas aeruginosa, PTCC 1074, 24 h; summary of the method: as §1
[7] = test system: Staphylococcus aureus; test: Antibacterial activity against Staphylococcus aureus PTCC 1337 after 24 hrs by microplate alamar blue assay; assay type: functional; conditions: for MIC: Staphylococcus aureus, PTCC 1337, 24 h; summary of the method: as §1
[8] = test system: Escherichia coli; test: Antibacterial activity against Escherichia coli PTCC 1338 after 24 hrs by microplate alamar blue assay; assay type: functional; conditions: PTCC 1338, 24 h; summary of the method: as §1
[9] = test system: Candida albicans; test: Antifungal activity against Candida albicans PTCC 5027 after 48 hrs by microplate alamar blue assay; assay type: functional; conditions: for MIC: Candida albicans, PTCC 5027, 48 h; summary of the method: as §2

| SMILES | MIC [1] [µg/mL] | MIC [2] [µg/mL] | MIC [3] [µg/mL] | MIC [4] [µg/mL] | MIC [5] [µg/mL] | -logMIC [6] | MIC [6] [µg/mL] | -logMIC [7] | MIC [7] [µg/mL] | MIC [8] [µg/mL] | -logMIC [9] | MIC [9] [µg/mL] |
| --- | --- | --- | --- | --- | --- | --- | --- | --- | --- | --- | --- | --- |
| Cc1cc(=O)c(O)co1 | > 512 | > 512 | 512 (≈ 4060 µM) | 512 (≈ 4060 µM) | 512 (≈ 4060 µM) | 3.59 | 256 (≈ 2030 µM) | 3.59 | > 512 | > 512 | 3.89 | 128 (≈ 1010 µM) |
| Cc1c(O)c(=O)ccn1-c1ccccc1 | 256 (≈ 1270 µM) | 128 (≈ 636 µM) | 512 (≈ 2540 µM) | > 512 | > 512 | 3.29 | 512 (≈ 2540 µM) | 3.89 | 128 (≈ 636 µM) | 128 (≈ 636 µM) | 3.29 | > 512 |
| CCc1[nH]cc(CN(C)C)c(=O)c1O | > 512 | 256 (≈ 1300 µM) | 512 (≈ 2610 µM) | 512 (≈ 2610 µM) | 512 (≈ 2610 µM) | 3.59 | 256 (≈ 1300 µM) | 3.29 | 512 (≈ 2610 µM) | 512 (≈ 2610 µM) | 3.29 | 512 (≈ 2610 µM) |
| Cc1cc(=O)c(OCc2ccccc2)c(CO)o1 | – | – | – | – | – | 3.59 | – | 3.59 | – | – | 3.89 | – |
| O=c1cc(CO)occ1OCc1ccccc1 | – | – | – | – | – | 3.89 | – | 3.59 | – | – | 3.89 | – |
| Cc1cc(=O)c(O)c(CO)o1 | – | – | – | – | – | 3.89 | – | 3.59 | – | – | 3.89 | – |
| Cc1[nH]cc(CN2CCCCC2)c(=O)c1O | 32 (≈ 144 µM) | 16 (≈ 72 µM) | 64 (≈ 288 µM) | 512 (≈ 2300 µM) | > 512 | 3.59 | 512 (≈ 2300 µM) | 3.29 | 16 (≈ 72 µM) | 64 (≈ 288 µM) | – | 128 (≈ 576 µM) |
| CCc1[nH]cc(CN(CC)CC)c(=O)c1O | 512 (≈ 2280 µM) | 512 (≈ 2280 µM) | 512 (≈ 2280 µM) | 512 (≈ 2280 µM) | 512 (≈ 2280 µM) | 3.59 | 256 (≈ 1140 µM) | 3.29 | > 512 | 512 (≈ 2280 µM) | 3.29 | 512 (≈ 2280 µM) |
| Cc1c(O)c(=O)ccn1-c1cccc(O)c1 | > 512 | 64 (≈ 295 µM) | > 512 | 512 (≈ 2360 µM) | 256 (≈ 1180 µM) | 3.29 | 512 (≈ 2360 µM) | 3.29 | 16 (≈ 73.7 µM) | 512 (≈ 2360 µM) | 3.59 | 512 (≈ 2360 µM) |
| Cc1cc(=O)c(OCc2ccccc2)c(C(=O)Nc2cccnc2)o1 | – | – | – | – | – | 3.89 | – | 3.59 | – | – | 4.49 | – |
| Cc1cc(=O)c(OCc2ccccc2)c(C(=O)Nc2cccc3ccccc23)o1 | – | – | – | – | – | 3.89 | – | 3.59 | – | – | 4.49 | – |
| Cc1cc(=O)c(O)c(C(=O)Nc2cccnc2)o1 | – | – | – | – | – | 3.89 | – | 4.19 | – | – | 3.89 | – |
| Cc1cc(=O)c(OCc2ccccc2)c(C=O)o1 | – | – | – | – | – | 3.89 | – | 4.19 | – | – | 3.89 | – |
| Cc1cc(=O)c(OCc2ccccc2)c(C(=O)O)o1 | – | – | – | – | – | 3.89 | – | 3.59 | – | – | 3.89 | – |
| CCc1[nH]cc(CN2CCCCC2)c(=O)c1O | 512 (≈ 2170 µM) | 512 (≈ 2170 µM) | > 512 | 512 (≈ 2170 µM) | 256 (≈ 1080 µM) | 3.59 | 256 (≈ 1080 µM) | 3.29 | > 512 | 512 (≈ 2170 µM) | 3.29 | 128 (≈ 542 µM) |
| Cc1[nH]cc(CN(C)C)c(=O)c1O | > 512 | 512 (≈ 2810 µM) | 512 (≈ 2810 µM) | 512 (≈ 2810 µM) | > 512 | 3.59 | 256 (≈ 1400 µM) | 3.29 | > 512 | 512 (≈ 2810 µM) | – | > 512 |
| Cc1cc(=O)oc2cc(NC(=O)c3cc(=O)c(O)cn3C)ccc12 | – | – | – | – | – | 3.59 | – | 4.49 | – | – | 3.89 | – |

| SMILES | MIC [1] [µg/mL] | MIC [2] [µg/mL] | MIC [3] [µg/mL] | MIC [4] [µg/mL] | MIC [5] [µg/mL] | -logMIC [6] | MIC [6] [µg/mL] | -logMIC [7] | MIC [7] [µg/mL] | MIC [8] [µg/mL] | -logMIC [9] | MIC [9] [µg/mL] |
| --- | --- | --- | --- | --- | --- | --- | --- | --- | --- | --- | --- | --- |
| Cc1cc(=O)oc2cc(NC(=O)c3cc(=O)c(OCc4ccccc4)co3)ccc12 | – | – | – | – | – | 3.59 | – | 3.89 | – | – | 3.89 | – |
| O=C(O)c1cc(=O)c(OCc2ccccc2)co1 | – | – | – | – | – | 3.89 | – | 3.59 | – | – | 3.89 | – |
| Cn1cc(OCc2ccccc2)c(=O)cc1C(=O)Nc1ccccc1 | – | – | – | – | – | 3.59 | – | 3.89 | – | – | 3.89 | – |
| Cn1cc(O)c(=O)cc1C(=O)Nc1ccccc1 | – | – | – | – | – | 3.89 | – | 4.8 | – | – | 3.89 | – |
| Cc1cc(=O)c(O)c(C(=O)Nc2cnc3ccccc3c2)o1 | – | – | – | – | – | 3.89 | – | 5.1 | – | – | – | – |
| Cc1cc(=O)c(O)c(C(=O)Nc2cccc3ccccc23)o1 | – | – | – | – | – | 3.89 | – | 3.59 | – | – | 3.89 | – |
| CCN(CC)Cc1c[nH]c(C)c(O)c1=O | > 512 | 128 (≈ 609 µM) | > 512 | 512 (≈ 2430 µM) | 512 (≈ 2430 µM) | 3.29 | 256 (≈ 1220 µM) | 4.19 | 512 (≈ 2430 µM) | 512 (≈ 2430 µM) | 3.89 | 512 (≈ 2430 µM) |
| O=c1cc(CCl)occ1O | > 512 | > 512 | > 512 | 128 (≈ 797 µM) | 16 (≈ 99.7 µM) | 4.19 | > 512 | 3.59 | > 512 | > 512 | 3.89 | 512 (≈ 3190 µM) |
| Cc1cc(=O)oc2cc(NC(=O)c3cc(=O)c(OCc4ccccc4)cn3C)ccc12 | – | – | – | – | – | 3.89 | – | 3.59 | – | – | 3.89 | – |
| Cc1cc(=O)c(OCc2ccccc2)c(C(=O)Nc2cnc3ccccc3c2)o1 | – | – | – | – | – | 3.89 | – | 3.89 | – | – | 3.89 | – |
| O=C(Nc1ccccc1)c1cc(=O)c(OCc2ccccc2)co1 | – | – | – | – | – | 3.59 | – | 3.89 | – | – | 3.89 | – |
| CCCCn1ccc(=O)c(O)c1C | 512 (≈ 2830 µM) | 256 (≈ 1410 µM) | > 512 | 256 (≈ 1410 µM) | 256 (≈ 1410 µM) | 3.29 | 512 (≈ 2830 µM) | 3.89 | 256 (≈ 1410 µM) | 512 (≈ 2830 µM) | 3.59 | 256 (≈ 1410 µM) |
| CCCn1ccc(=O)c(O)c1C | 256 (≈ 1530 µM) | 128 (≈ 766 µM) | 512 (≈ 3060 µM) | 512 (≈ 3060 µM) | 256 (≈ 1530 µM) | 3.89 | 512 (≈ 3060 µM) | 3.29 | 16 (≈ 95.7 µM) | 128 (≈ 766 µM) | 3.29 | 256 (≈ 1530 µM) |
| O=C(O)c1cn(C2CC2)c2cc(N3CCNCC3)c(F)cc2c1=O [CIPROFLOXACIN] | 0.06 (≈ 0.181 µM) | 1 (≈ 3.02 µM) | 1 (≈ 3.02 µM) | – | – | – | – | – | 0.5 (≈ 1.51 µM) | – | – | – |
| CC(=O)N1CCN(c2ccc(OCC3COC(Cn4ccnc4)(c4ccc(Cl)cc4Cl)O3)cc2)CC1 (stereo not given) [KETOCONAZOLE] | – | – | – | 4 (≈ 7.53 µM) | 8 (≈ 15.1 µM) | – | – | – | – | – | – | 2 (≈ 3.76 µM) |
| O=c1cc(CO)occ1O [KOJIC ACID] | – | – | – | – | – | 3.89 | – | 3.59 | – | – | 3.89 | – |
